The record followed here is ChEMBL document CHEMBL5329156, “Discovery and development of novel substituted monohydrazides as potent antifungal agents” (RSC Med Chem, 2023).

In brackets after ≈: the same amount, converted by molar mass.

What is called MIC is the smallest concentration in the dilution series that meets the test's criterion for growth inhibition.

Common to all, as to assay type: functional
The subject of test [1] is Candida albicans. Nature of the test: Antifungal activity against Candida albicans ATCC 10231 assessed as fungal growth inhibition by double dilution method. In short, it runs like this: (§1)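 Broth microdilution after CLSI M27-A3/M38-A2 with minor changes. Single colony grown overnight in YPD at 35 °C, 200 rpm. Compound final range 0.06-31.3 µg/mL; incubated 48 h at 35 °C.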

The test system of test [2] is Candida albicans. Nature of the test: Antifungal activity against Candida albicans ATCC 64124 assessed as fungal growth inhibition by double dilution method. In short, it runs like this: (§2)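 Broth microdilution after CLSI M27-A3/M38-A2 with minor modifications. A single colony was grown overnight in YPD at 35 °C with shaking at 200 rpm. Cells were mixed 1:1 with compound (final 0.06-31.3 µg/mL, from DMSO stocks) and incubated 48 h at 35 °C.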

Test [3] has as its system Candida albicans. Nature of the test: Antifungal activity against itraconazole/fluconazole susceptible Candida albicans ATCC MYA-2876 assessed as fungal growth inhibition by double dilution method. In short, it runs like this:
as §2

The subject of test [4] is Candida albicans. Nature of the test: Antifungal activity against itraconazole/fluconazole resistant Candida albicans ATCC 90819 assessed as fungal growth inhibition by double dilution method. The method in brief: as §2
The test system of test [5] is Candida albicans. Nature of the test: Antifungal activity against itraconazole/fluconazole susceptible Candida albicans ATCC MYA-2310 assessed as fungal growth inhibition by double dilution method. The method in brief:
as §2

Test [6] concerns Candida albicans. Nature of the test: Antifungal activity against itraconazole/fluconazole resistant Candida albicans ATCC MYA-1237 assessed as fungal growth inhibition by double dilution method. In short, it runs like this: as §2
The test system of test [7] is Candida albicans. Nature of the test: Antifungal activity against itraconazole/fluconazole resistant Candida albicans ATCC MYA-1003 assessed as fungal growth inhibition by double dilution method. In short, it runs like this:
as §2

Test [8] has as its system Nakaseomyces glabratus. Nature of the test: Antifungal activity against Candida glabrata ATCC 2001 assessed as fungal growth inhibition by double dilution method. In short, it runs like this: as §1
In test [9] the test system is Pichia kudriavzevii. Nature of the test: Antifungal activity against Pichia kudriavzevii ATCC 6258 assessed as fungal growth inhibition by double dilution method. The method in brief: as §1
Test [10] has as its system Nakaseomyces glabratus. Nature of the test: Antifungal activity against Candida glabrata ATCC 22019 assessed as fungal growth inhibition by double dilution method. In short, it runs like this: as §1
Test [11] has as its system [Candida] auris. Nature of the test: Antifungal activity against Candida auris AR Bank # 0384 assessed as fungal growth inhibition by double dilution method. The conditions noted are these: Candidozyma auris. In short, it runs like this: as §1
The test system of test [12] is [Candida] auris. Nature of the test: Antifungal activity against Candida auris AR Bank # 0390 assessed as fungal growth inhibition by double dilution method. The conditions noted are these: Candidozyma auris. In short, it runs like this:
as §1

The test system of test [13] is Cryptococcus neoformans. Nature of the test: Antifungal activity against Cryptococcus neoformans ATCC MYA-895 assessed as fungal growth inhibition by double dilution method. In short, it runs like this: as §1
For test [14], the system named is Aspergillus terreus. Nature of the test: Antifungal activity against Aspergillus terreus ATCC MYA-3633 assessed as fungal growth inhibition by double dilution method.
Test [15] concerns Aspergillus fumigatus. Nature of the test: Antifungal activity against Aspergillus fumigatus NRRL 163 assessed as fungal growth inhibition by double dilution method.
The subject of test [16] is Aspergillus flavus. Nature of the test: Antifungal activity against Aspergillus flavus ATCC MYA-3631 assessed as fungal growth inhibition by double dilution method.
The test system of test [17] is Aspergillus nidulans. Nature of the test: Antifungal activity against Aspergillus nidulans ATCC 38163 assessed as fungal growth inhibition by double dilution method.
Test [18] deals with Aspergillus fumigatus. Nature of the test: Antifungal activity against Aspergillus fumigatus NRRL 5109 assessed as fungal growth inhibition by double dilution method.
The subject of test [19] is Aspergillus fumigatus. Nature of the test: Antifungal activity against Aspergillus fumigatus NRRL 6113 assessed as fungal growth inhibition by double dilution method.

As for `COc1cccc(NNC(=O)c2cccc(Br)n2)c1`, the minimum inhibitory concentration (MIC) in test [1] came to 1.95 µg/mL (≈ 6.05 µM); in test [2], 3.9 µg/mL (≈ 12.1 µM); in test [3], 0.49 µg/mL (≈ 1.52 µM); in test [4], 1.95 µg/mL (≈ 6.05 µM); in test [5], 7.8 µg/mL (≈ 24.2 µM); in test [6] it was 0.98 µg/mL (≈ 3.04 µM). Moreover, the MIC in [7] turned out to be 3.9 µg/mL (≈ 12.1 µM); in test [8], 7.8 µg/mL (≈ 24.2 µM); in [9] it was 0.24 µg/mL (≈ 0.745 µM); in [10], 0.98 µg/mL (≈ 3.04 µM); in [11] it was 0.98 µg/mL (≈ 3.04 µM); in test [12], 1.95 µg/mL (≈ 6.05 µM). Moreover, the minimal inhibitory concentration (MIC) was 0.98 µg/mL (≈ 3.04 µM) in test [13]; 1.95 µg/mL (≈ 6.05 µM) in test [14]; > 31.3 µg/mL in test [15]; > 31.3 µg/mL in test [16]; 3.9 µg/mL (≈ 12.1 µM) in test [17]; 31.3 µg/mL (≈ 97.2 µM) in test [18]. In addition, the minimum inhibitory concentration (MIC) in test [19] was > 31.3 µg/mL.

For the compound `O=C(NNc1cccc(F)c1)c1ncc(F)cc1F`, the minimal inhibitory concentration (MIC) in test [1] was found to be 0.24 µg/mL (≈ 0.898 µM); in test [2], 0.98 µg/mL (≈ 3.67 µM); in [3], 1.95 µg/mL (≈ 7.3 µM); in test [4], 3.9 µg/mL (≈ 14.6 µM); in test [5] it was 1.95 µg/mL (≈ 7.3 µM); in test [6], 3.9 µg/mL (≈ 14.6 µM). Further, the minimum inhibitory concentration (MIC) in test [7] turned out to be 1.95 µg/mL (≈ 7.3 µM); in test [8] it was 31.3 µg/mL (≈ 117 µM); in test [9], 0.24 µg/mL (≈ 0.898 µM); in test [10], 1.95 µg/mL (≈ 7.3 µM); in test [11], 1.95 µg/mL (≈ 7.3 µM); in [12], 1.95 µg/mL (≈ 7.3 µM). Also, the minimum inhibitory concentration (MIC) is ≤ 0.06 µg/mL in [13]; 3.9 µg/mL (≈ 14.6 µM) in test [14]; > 31.3 µg/mL in test [15]; > 31.3 µg/mL in test [16]; 0.98 µg/mL (≈ 3.67 µM) in test [17]; > 31.3 µg/mL in [18]. For the same compound, the MIC in test [19] was > 31.3 µg/mL.

For the compound `COc1ccc(NNC(=O)c2ncc(F)cc2F)cc1`, the MIC in test [1] worked out at 1.95 µg/mL (≈ 6.98 µM); in test [2], 1.95 µg/mL (≈ 6.98 µM); in [3], 1.95 µg/mL (≈ 6.98 µM); in test [4], 1.95 µg/mL (≈ 6.98 µM); in test [5] it was 1.95 µg/mL (≈ 6.98 µM); in test [6] it was 0.98 µg/mL (≈ 3.51 µM). Besides, the MIC in test [7] worked out at 0.98 µg/mL (≈ 3.51 µM); in test [8], 7.8 µg/mL (≈ 27.9 µM); in test [9] it was 0.98 µg/mL (≈ 3.51 µM); in [10], 7.8 µg/mL (≈ 27.9 µM); in test [11], 3.9 µg/mL (≈ 14 µM); in test [12], 0.98 µg/mL (≈ 3.51 µM). In addition, the MIC was 1.95 µg/mL (≈ 6.98 µM) in test [13]; 31.3 µg/mL (≈ 112 µM) in test [14]; 31.3 µg/mL (≈ 112 µM) in [15]; > 31.3 µg/mL in test [16]; 1.95 µg/mL (≈ 6.98 µM) in test [17]; 31.3 µg/mL (≈ 112 µM) in test [18]. The MIC in test [19] was found to be 31.3 µg/mL (≈ 112 µM).

Regarding `COc1ccc(NNC(=O)c2cccc(F)n2)cc1`, the minimum inhibitory concentration (MIC) stood at 0.24 µg/mL (≈ 0.919 µM) in test [1]; 1.95 µg/mL (≈ 7.46 µM) in test [2]; 0.98 µg/mL (≈ 3.75 µM) in test [3]; 1.95 µg/mL (≈ 7.46 µM) in test [4]; 0.98 µg/mL (≈ 3.75 µM) in test [5]; 0.98 µg/mL (≈ 3.75 µM) in test [6]. Moreover, the MIC in [7] was 0.98 µg/mL (≈ 3.75 µM); in [8] it was 0.98 µg/mL (≈ 3.75 µM); in test [9], 0.49 µg/mL (≈ 1.88 µM); in test [10], 7.8 µg/mL (≈ 29.9 µM); in [11], 1.95 µg/mL (≈ 7.46 µM); in test [12], 1.95 µg/mL (≈ 7.46 µM). For the same compound, the minimal inhibitory concentration (MIC) was 0.24 µg/mL (≈ 0.919 µM) in test [13]; 15.6 µg/mL (≈ 59.7 µM) in test [14]; > 31.3 µg/mL in test [15]; > 31.3 µg/mL in test [16]; 1.95 µg/mL (≈ 7.46 µM) in [17]; > 31.3 µg/mL in [18]. In addition, the minimum inhibitory concentration (MIC) in [19] worked out at 15.6 µg/mL (≈ 59.7 µM).

For the compound `O=C(NNc1cccc(F)c1)c1ccc(F)cn1`, the MIC in test [1] amounted to 0.49 µg/mL (≈ 1.97 µM); in test [2], 0.49 µg/mL (≈ 1.97 µM); in test [3], 3.9 µg/mL (≈ 15.6 µM); in test [4], 3.9 µg/mL (≈ 15.6 µM); in test [5] it was 3.9 µg/mL (≈ 15.6 µM); in test [6], 3.9 µg/mL (≈ 15.6 µM). The MIC in test [7] amounted to 1.95 µg/mL (≈ 7.82 µM); in test [8], 31.3 µg/mL (≈ 126 µM); in [9] it was 0.24 µg/mL (≈ 0.963 µM); in [10] it was 1.95 µg/mL (≈ 7.82 µM); in test [11], 1.95 µg/mL (≈ 7.82 µM); in test [12], 1.95 µg/mL (≈ 7.82 µM). The minimal inhibitory concentration (MIC) in test [13] is ≤ 0.06 µg/mL; in [14], 1.95 µg/mL (≈ 7.82 µM); in [15], > 31.3 µg/mL; in [16], 7.8 µg/mL (≈ 31.3 µM); in test [17], 0.98 µg/mL (≈ 3.93 µM); in [18], > 31.3 µg/mL. For the same compound, the minimal inhibitory concentration (MIC) in test [19] is > 31.3 µg/mL.
